In ChEMBL document CHEMBL4052590, “Anti-Osteoporotic Activity of Harpagoside by Upregulation of the BMP2 and Wnt Signaling Pathways in Osteoblasts and Suppression of Differentiation in Osteoclasts” (J Nat Prod, 2017):
Activity calls are given as the source filed them. The calls are words filed in the database; no cut-off is given here.

Tests used:
Mus musculus [1] = test: Anti-osteoporotic activity in ovariectomized ICR mouse assessed as suppression of changes in trabecular separation in femur at 2 to 10 mg/kg, po after 12 weeks by microcomputed tomography; format: functional, organism-based
MC3T3-E1 [2] = test: Increase in OPN mRNA expression in 2 days differentiated mouse MC3T3-E1 cells up to 4 uM after 48 hrs in presence of ascorbic acid and beta-glycerophosphate by real-time PCR analysis; format: functional, cell-based
Mus musculus [3] = organism: Mus musculus; test: Activation of Wnt signaling pathway in mouse MC3T3-E1 cells assessed as increase in Smad protein expression up to 4 uM after 48 hrs in presence of ascorbic acid and beta-glycerophosphate by Western blot analysis; format: cell-based
Method in brief: (§1)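 MC3T3-E1 cells given 400 μM ascorbic acid plus 5 mM β-glycerophosphate, exposed to test compound or not for 48 h. Lysed in boiling SDS sample buffer, protein measured by BCA. 40−50 μg of lysate run on 8% or 10% SDS-PAGE and transferred to PVDF. Blocked in 5% milk, probed with primary antibodies for 3 h at room temperature or overnight at 4 °C, detected by ECL.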

Mus musculus [4] = test: Effect on alkaline phosphatase activity in serum of OVX-induced bone loss ICR mouse model at 10 mg/kg, po for 12 weeks using p-NPP as substrate (reference value: 84.9 +/- 4.2 U/L); format: functional
Mus musculus [5] = test: Anti-osteoporotic activity in ovariectomized ICR mouse assessed as suppression of changes in structure model index levels in femur at 2 to 10 mg/kg, po after 12 weeks by microcomputed tomography; format: functional, organism-based
[6] = biological target: T1, Catenin beta-1 (Mus musculus) (UniProt Q02248); test: Downregulation of beta-catenin phosphorylated protein expression in mouse MC3T3-E1 cells up to 4 uM after 48 hrs in presence of ascorbic acid and beta-glycerophosphate by Western blot analysis; format: cell-based; method in brief: as §1
T1 sequence (whole entry): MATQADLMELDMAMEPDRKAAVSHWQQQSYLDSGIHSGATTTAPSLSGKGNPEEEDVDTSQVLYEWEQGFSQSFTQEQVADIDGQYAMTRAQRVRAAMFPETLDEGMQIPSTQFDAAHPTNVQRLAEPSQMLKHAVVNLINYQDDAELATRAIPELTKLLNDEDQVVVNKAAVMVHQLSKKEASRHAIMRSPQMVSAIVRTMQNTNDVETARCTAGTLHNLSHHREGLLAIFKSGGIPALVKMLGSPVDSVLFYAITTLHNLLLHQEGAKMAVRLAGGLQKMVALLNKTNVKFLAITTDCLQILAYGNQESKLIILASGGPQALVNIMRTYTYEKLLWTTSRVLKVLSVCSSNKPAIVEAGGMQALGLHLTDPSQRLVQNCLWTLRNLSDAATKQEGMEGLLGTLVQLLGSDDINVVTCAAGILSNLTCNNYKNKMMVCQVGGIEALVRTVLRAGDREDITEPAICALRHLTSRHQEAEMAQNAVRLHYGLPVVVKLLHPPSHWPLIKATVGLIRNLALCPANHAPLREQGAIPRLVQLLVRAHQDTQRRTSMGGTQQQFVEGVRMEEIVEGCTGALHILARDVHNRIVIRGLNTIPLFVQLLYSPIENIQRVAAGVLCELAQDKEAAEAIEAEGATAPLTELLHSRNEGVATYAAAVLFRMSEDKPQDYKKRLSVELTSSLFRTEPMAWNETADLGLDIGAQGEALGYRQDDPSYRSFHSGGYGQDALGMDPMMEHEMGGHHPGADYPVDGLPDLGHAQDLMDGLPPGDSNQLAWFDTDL

MC3T3-E1 [7] = test: Increase in OPG to RANKL mRNA expression ratio in mouse MC3T3-E1 cells up to 4 uM after 48 hrs in presence of ascorbic acid and beta-glycerophosphate by real-time PCR analysis; format: functional, cell-based
Method in brief: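 MC3T3-E1 cells stimulated with 400 μM ascorbic acid and 5 mM β-glycerophosphate, with or without compound, 48 h. TRIzol RNA, real-time RT-PCR: 40 cycles of 95 °C 20 s, 56 °C 20 s, 72 °C 30 s. Ct of each transcript […] β-actin Ct, expressed relative to control samples.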

Mus musculus [8] = test: Effect on C-terminal telopeptide level in serum of OVX-induced bone loss ICR mouse model at 5 mg/kg, po for 12 weeks by ELISA (reference value: 95.7 +/- 3.8 ng/ml); format: functional

`C[C@]1(OC(=O)/C=C/c2ccccc2)C[C@@H](O)[C@]2(O)C=CO[C@@H](O[C@@H]3O[C@H](CO)[C@@H](O)[C@H](O)[C@H]3O)[C@@H]21` [HARPAGOSIDE] was tested, and the Activity (Mus musculus [1]) was “Active”, the Activity (MC3T3-E1 [2]) was “Dose-dependent effect” and the Activity (Mus musculus [3]) was “Active”. The Activity (Mus musculus [4]) was 78.8 U/L, the Activity (Mus musculus [5]) was “Active” and the Activity [6] was “Active”. The Activity (MC3T3-E1 [7]) was “Active” and the Activity (Mus musculus [8]) was 85.9 ng/mL.
